Laboratory results taken from ChEMBL document CHEMBL1130405, “Cross-linking and sequence specific alkylation of DNA by aziridinyl quinones. 2. Structure requirements for sequence selectivity” (J Med Chem, 1997).

The compounds below were run on K562 (assay: In vitro cytotoxicity tested against human chronic leukemia K562 cells).
Assay type: functional, cell-based
In short: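 Human K562 chronic myeloid leukaemia cells, kept in log-phase suspension in RPMI 1640 with 10% horse serum at 37 °C, 5% CO2. Seeded at 600 cells/well and given continuous drug exposure for 5 days. Growth was read by MTT absorbance at 540 and 640 nm. Inhibition of growth was plotted against concentration, in triplicate at each concentration.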
O=C1C(c2ccccc2)=C(N2CC2)C(=O)C(c2ccccc2)=C1N1CC1 showed an IC50 of 0.067 µM. With CC1=C(N2CC2)C(=O)C(Cl)=C(N2CC2)C1=O the IC50 was 0.076 µM. In the case of CC1=CC(=O)C(N2CC2)=CC1=O, the IC50 is reported as 0.216 µM. Compound CCOC(=O)NC1=C(N2CC2)C(=O)C(NC(=O)OCC)=C(N2CC2)C1=O [DIAZIQUONE] has an IC50 of 0.063 µM. Compound O=C1C(F)=C(N2CC2)C(=O)C(F)=C1N1CC1 has an IC50 of 0.01 µM. Work on O=C1C(Br)=C(N2CC2)C(=O)C(Br)=C1N1CC1 yielded an IC50 of 0.042 µM. O=C1C=C(N2CC2)C(=O)C(c2ccccc2)=C1N1CC1 was tested, and the IC50 was 0.0031 µM. O=C1C(F)=C(N2CC2)C(=O)C(N2CC2)=C1F was tested, and the IC50 was 0.039 µM. Compound O=C1C(I)=C(N2CC2)C(=O)C(I)=C1N1CC1 has an IC50 of 0.05 µM. O=C1C=C(N2CC2)C(=O)C(c2ccc(Oc3ccccc3)cc2)=C1N1CC1 gave an IC50 of 0.17 µM. In the case of CC1=C(N2CC2)C(=O)C(C)=C(N2CC2)C1=O, the IC50 is reported as 0.0018 µM. Work on O=C1C=C(N2CC2)C(=O)C(Br)=C1N1CC1 yielded an IC50 of 0.0073 µM. O=C1C=C(N2CC2)C(=O)C(I)=C1N1CC1 gave an IC50 of 0.0126 µM. O=C1C=C(N2CC2)C(=O)C(Cl)=C1N1CC1 showed an IC50 of 0.0053 µM. With O=C1C(Cl)=C(N2CC2)C(=O)C(Cl)=C1N1CC1 the IC50 was 0.046 µM. OCC/N=C1C(O)=C(N2CC2)/C(=N\CCO)C(O)=C/1N1CC1 showed an IC50 of 0.158 µM. O=C1C=C(N2CC2)C(=O)C(N2CC2)=C1N1CC1 [TRIAZIQUONE] was tested, and the IC50 was 0.0029 µM. CC1=C(C)C(=O)C(N2CC2)=CC1=O was tested, and the IC50 was 0.239 µM. Cc1ccc(C2=C(N3CC3)C(=O)C=C(N3CC3)C2=O)cc1 showed an IC50 of 0.0048 µM. CC1=CC(=O)C(N2CC2)=C(C)C1=O was tested, and the IC50 was 0.476 µM. In the case of O=C1C(N2CC2)=C(N2CC2)C(=O)C(N2CC2)=C1N1CC1, the IC50 is reported as 0.0058 µM. O=C1C=C(N2CC2)C(=O)C=C1N1CC1 was tested, and the IC50 was 0.0083 µM.
